≈ marks a conversion by molar mass, not a printed value. Calls of active or inactive are those of the source. The calls are words filed in the database; no cut-off is given here.

This is an account of results in ChEMBL document CHEMBL1123677, “Structure-activity studies of 5-[[4-(4,5-dihydro-2-oxazolyl) phenoxy]alkyl]-3-methylisoxazoles: inhibitors of picornavirus uncoating” (J Med Chem, 1987).

The test system of data set [1] is rhinovirus A2. In words: Antiviral activity determined by ability to inhibit the HRV-2( human rhinovirus type -2) virus by plaque reduction assay in vitro. The data set is classed as functional. Conditions: Rhinovirus A. In outline:
(§1)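 Plaque reduction assay against human rhinovirus type 2 (HRV-2), following an earlier reported method. The value is the MIC, the minimum inhibitory concentration.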

The subject of data set [2] is rhinovirus A2. In words: Antirhinovirus activity was assessed and the maximum testable concentration that causes no apparent effects on the cell monolayers was determined against HRV-2 virus in vitro. The data set is classed as functional, human rhinovirus type 2.
For data set [3], the system named is Human rhinovirus sp. Description: Mean of MIC's was determined for the five types of virus like HRV-2, HRV-1A,HRV-22,HRV-41 and HRV-50. The data set is classed as functional. In outline: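 MIC measured by plaque reduction against HRV-2 first. The value is the mean of the MICs across these five serotypes.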
For data set [4], the system named is rhinovirus A22. In words: Tested for antirhinoviral activity against the rhinovirus serotype 22. The data set is classed as functional. Conditions: Rhinovirus A. In outline:
(§2)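 Selected compounds were tested across a 15-serotype rhinovirus panel: the five secondary serotypes plus 10 more. An MIC was recorded for each serotype. MIC80, the concentration inhibiting 80% of serotypes tested, was also derived from this panel.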

For data set [5], the system named is rhinovirus A41. In words: Tested for antirhinoviral activity against the rhinovirus serotype 41. The data set is classed as functional. Conditions: Rhinovirus A. An outline of the steps:
as §2

For data set [6], the system named is rhinovirus A25. In words: Tested for antirhinoviral activity against the rhinovirus serotype 25. The data set is classed as functional. Conditions: Rhinovirus A. An outline of the steps: as §2
Data set [7] has as its system rhinovirus B6. Description: Tested for antirhinoviral activity against the rhinovirus serotype 6. The data set is classed as functional. Conditions: Rhinovirus B. An outline of the steps: as §2
The test system of data set [8] is rhinovirus A1B. In words: Tested for antirhinoviral activity against the rhinovirus serotype 1B. Conditions: Rhinovirus A. The data set is classed as functional, human rhinovirus type 1b. In outline:
as §2

Data set [9] concerns rhinovirus B86. In words: Tested for antirhinoviral activity against the rhinovirus serotype 86. The data set is classed as functional. Conditions: Rhinovirus B. An outline of the steps: as §2
The test system of data set [10] is rhinovirus A50. In words: Tested for antirhinoviral activity against the rhinovirus serotype 50. Conditions: Rhinovirus A. The data set is classed as functional. In outline:
as §2

Data set [11] relates to rhinovirus A2. Description: Tested for antirhinoviral activity against the rhinovirus serotype 2. Conditions: Rhinovirus A. The data set is classed as functional, human rhinovirus type 2. In outline: as §2
Data set [12] relates to rhinovirus A15. In words: Tested for antirhinoviral activity against the rhinovirus serotype 15. The data set is classed as functional. Conditions: Rhinovirus A. An outline of the steps:
as §2

Data set [13] deals with rhinovirus A30. In words: Tested for antirhinoviral activity against the rhinovirus serotype 30. The data set is classed as functional. Conditions: Rhinovirus A. In outline: as §2
In data set [14] the test system is rhinovirus A21. Description: Tested for antirhinoviral activity against the rhinovirus serotype 21. Conditions: Rhinovirus A. The data set is classed as functional. An outline of the steps: as §2
Data set [15] concerns rhinovirus A67. In words: Tested for antirhinoviral activity against the rhinovirus serotype 67. The data set is classed as functional. Conditions: Rhinovirus A. An outline of the steps: as §2
Data set [16] relates to rhinovirus B14. In words: Tested for antirhinoviral activity against the rhinovirus serotype 14. The data set is classed as functional, human rhinovirus type 14. Conditions: Rhinovirus B. In outline:
as §2

In data set [17] the test system is Human rhinovirus 1A. Description: Tested for antirhinoviral activity against the rhinovirus serotype 1A. The data set is classed as functional. An outline of the steps:
as §2

Data set [18] has as its system human rhinovirus (15-serotype panel). In words: Antirhinovirus activity was determined by the ability to inhibit the growth of 80% of a panel of 15 human rhinovirus serotypes.
Data set [19] relates to rhinovirus A89. Description: Tested for antirhinoviral activity against the rhinovirus serotype 89. The data set is classed as functional, human rhinovirus type 89. Conditions: Rhinovirus A. An outline of the steps: as §2
In data set [20] the test system is rhinovirus A2. In words: Antirhinovirus activity was determined by the ability to inhibit the HRV-2( human rhinovirus type -2) virus by plaque reduction assay in vitro; IA is inactive. The data set is classed as functional, organism-based. An outline of the steps: as §1
The nature of data set [21]: Partition coefficient (logP). The data set is classed as physicochemical. Conditions: octanol/water.

With `Cc1cc(CCCCCOc2ccc(C3=NCCO3)cc2N(C)C)on1`, the MIC in data set [1] was 0.2 µM (≈ 0.0715 µg/mL); in data set [3] it was above 17 µM. The MTL in data set [2] came out at 17 µM.
As for `Cc1cc(CCCCCOc2ccc(C3=NCCO3)cc2Cl)on1`, the MIC in data set [4] came out at 0.1 µM (≈ 0.0349 µg/mL); in [5] it was 3.5 µM (≈ 1.22 µg/mL); in data set [6], 2.4 µM (≈ 0.837 µg/mL); in [1] it was 0.06 µM (≈ 0.0209 µg/mL); in data set [7] it was 0.6 µM (≈ 0.209 µg/mL); in [8], 0.2 µM (≈ 0.0698 µg/mL). Besides, the MIC in data set [9] came to 0.9 µM (≈ 0.314 µg/mL); in data set [10] it was 0.2 µM (≈ 0.0698 µg/mL); in data set [11], 0.06 µM (≈ 0.0209 µg/mL); in data set [12], 0.2 µM (≈ 0.0698 µg/mL); in data set [13], 0.07 µM (≈ 0.0244 µg/mL); in data set [3], 1 µM (≈ 0.349 µg/mL). Besides, the MIC stood at 0.07 µM (≈ 0.0244 µg/mL) in data set [14]; 0.23 µM (≈ 0.0802 µg/mL) in [15]; 2.4 µM (≈ 0.837 µg/mL) in data set [16]; 1 µM (≈ 0.349 µg/mL) in data set [17]; 0.03 µM (≈ 0.0105 µg/mL) in data set [19]. Besides, the MTL in data set [2] stood at 8.9 µM. In addition, in data set [18], the MIC80 was found to be 1 µM (≈ 0.349 µg/mL).
For `Cc1cc(CCCCCOc2ccc(C3=NCCO3)c(C)c2)on1`, the MIC in data set [1] is 0.41 µM (≈ 0.135 µg/mL); in data set [3] it was above 18 µM. The MTL in [2] stood at 19 µM. In addition, the MIC80 in data set [18] was 15 µM (≈ 4.93 µg/mL).
Regarding `Cc1cc(CCCCCOc2ccc(C3=NCCO3)cc2C(C)C)on1`, the results for the MIC in [1] and in data set [3] were 0.2 µM (≈ 0.0713 µg/mL) and above 50 µM, respectively. The MTL in [2] was found to be 2.2 µM.
In the case of `Cc1cc(CCCCCOc2ccc(C3=NCCO3)cc2C(C)(C)C)on1`, the MTL in data set [2] is 8.4 µM. The MIC entry in [20] was “inactive”.
With `Cc1cc(CCCCCOc2ccc(C3=NCCO3)cc2N)on1`, the values for the MIC in data set [1] and in [3] were 0.91 µM (≈ 0.3 µg/mL) and 7 µM (≈ 2.31 µg/mL), respectively. The logP in [21] was 2.83. The MTL in [2] worked out at 19 µM.
`Cc1cc(CCCCCOc2ccc(C3=NCCO3)cc2CO)on1` yielded an MIC in data set [1] of 7.1 µM (≈ 2.45 µg/mL). In addition, the MTL in [2] worked out at 9 µM.
For the molecule `Cc1cc(CCCCCCOc2ccc(C3=NCCO3)cc2Cl)on1`, the figures for the MIC in data set [1] and in data set [3] were 0.06 µM (≈ 0.0218 µg/mL) and 1.4 µM (≈ 0.508 µg/mL), respectively. Further, the MTL in data set [2] is 8.5 µM. The molecule further returned an MIC80 in data set [18] of 1.2 µM (≈ 0.435 µg/mL).
In the case of `CC(=O)c1cc(C2=NCCO2)ccc1OCCCCCc1cc(C)no1`, the MIC in [4] is 0.1 µM (≈ 0.0356 µg/mL); in data set [5] it was 2.9 µM (≈ 1.03 µg/mL); in data set [6] it was 2.2 µM (≈ 0.784 µg/mL); in [1] it was 0.1 µM (≈ 0.0356 µg/mL); in [7] it was 5.1 µM (≈ 1.82 µg/mL); in data set [8] it was 0.3 µM (≈ 0.107 µg/mL). Further, the MIC in data set [9] is 6.5 µM (≈ 2.32 µg/mL); in data set [10] it was 0.2 µM (≈ 0.0713 µg/mL); in data set [11] it was 0.1 µM (≈ 0.0356 µg/mL); in [12] it was 0.4 µM (≈ 0.143 µg/mL); in [13], 0.3 µM (≈ 0.107 µg/mL); in [3], 1.1 µM (≈ 0.392 µg/mL). For the same molecule, the MIC was determined as 5.3 µM (≈ 1.89 µg/mL) in [14]; 0.6 µM (≈ 0.214 µg/mL) in data set [15]; 7.3 µM (≈ 2.6 µg/mL) in [16]; 2.2 µM (≈ 0.784 µg/mL) in data set [17]; 2 µM (≈ 0.713 µg/mL) in data set [19]. The molecule also came in with a lipophilicity (logP) in data set [21] of 3.28. In data set [2], the MTL amounted to 6.5 µM. The same molecule had an MIC80 in [18] of 5.1 µM (≈ 1.82 µg/mL).
In the case of `Cc1cc(CCCCCCCOc2ccc(C3=NCCO3)cc2Cl)on1`, the MIC worked out at 0.1 µM (≈ 0.0377 µg/mL) in data set [1] and 2.3 µM (≈ 0.867 µg/mL) in data set [3]. Moreover, the MTL in data set [2] stood at 17 µM. Besides, in data set [18], the MIC80 worked out at 2.8 µM (≈ 1.06 µg/mL).
`Cc1cc(CCCCCOc2ccc(C3=NCCO3)cc2C(F)(F)F)on1`: the MIC in data set [4] was 0.07 µM (≈ 0.0268 µg/mL); in data set [5], 0.2 µM (≈ 0.0765 µg/mL); in [6] it was 0.2 µM (≈ 0.0765 µg/mL); in data set [1] it was 0.03 µM (≈ 0.0115 µg/mL); in data set [7] it was 1.8 µM (≈ 0.688 µg/mL); in data set [8] it was 0.04 µM (≈ 0.0153 µg/mL). The MIC in data set [9] was determined as 0.03 µM (≈ 0.0115 µg/mL); in [10] it was 1.1 µM (≈ 0.421 µg/mL); in [11], 0.03 µM (≈ 0.0115 µg/mL); in [12], 0.2 µM (≈ 0.0765 µg/mL); in data set [13], 0.3 µM (≈ 0.115 µg/mL); in data set [3] it was 0.4 µM (≈ 0.153 µg/mL). The MIC turned out to be 0.03 µM (≈ 0.0115 µg/mL) in data set [14]; 0.2 µM (≈ 0.0765 µg/mL) in data set [15]; 3 µM (≈ 1.15 µg/mL) in [16]; 0.4 µM (≈ 0.153 µg/mL) in data set [17]; 0.2 µM (≈ 0.0765 µg/mL) in [19]. The same molecule registered a logP in data set [21] of 4.38. Besides, the MTL in data set [2] amounted to 3.4 µM. In data set [18], this molecule showed an MIC80 of 1.1 µM (≈ 0.421 µg/mL).
